One compound from BindingDB's records for doi:10.1021/jm00014a008 (Sterling Winthrop Research, 1995) can be followed below.

Molecules are shown by their SMILES. Where only a bound is given, the exact number is not on record here.

For the assay, the target named is Sodium channel protein type 5 subunit alpha (Homo sapiens, UniProt Q14524). The experiment in a line: Blockade of Na+ current in frog oocytes expressing human cardiac sodium channel (HH1). The essentials: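 HH1 transcripts injected into Xenopus laevis oocytes, incubated at room temperature 24–72 h. Two-microelectrode voltage clamp (3 M KCl electrodes), bath NaCl 140, KCl 2, CaCl2 1.8, MgCl2 1, HEPES 5 mM, pH 7.5, 21–23 °C. Holding −100 mV; peak current at the I–V maximum measured before and after test agent; IC50 in μM.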
Sodium channel protein type 5 subunit alpha, sequence (Q14524 whole entry): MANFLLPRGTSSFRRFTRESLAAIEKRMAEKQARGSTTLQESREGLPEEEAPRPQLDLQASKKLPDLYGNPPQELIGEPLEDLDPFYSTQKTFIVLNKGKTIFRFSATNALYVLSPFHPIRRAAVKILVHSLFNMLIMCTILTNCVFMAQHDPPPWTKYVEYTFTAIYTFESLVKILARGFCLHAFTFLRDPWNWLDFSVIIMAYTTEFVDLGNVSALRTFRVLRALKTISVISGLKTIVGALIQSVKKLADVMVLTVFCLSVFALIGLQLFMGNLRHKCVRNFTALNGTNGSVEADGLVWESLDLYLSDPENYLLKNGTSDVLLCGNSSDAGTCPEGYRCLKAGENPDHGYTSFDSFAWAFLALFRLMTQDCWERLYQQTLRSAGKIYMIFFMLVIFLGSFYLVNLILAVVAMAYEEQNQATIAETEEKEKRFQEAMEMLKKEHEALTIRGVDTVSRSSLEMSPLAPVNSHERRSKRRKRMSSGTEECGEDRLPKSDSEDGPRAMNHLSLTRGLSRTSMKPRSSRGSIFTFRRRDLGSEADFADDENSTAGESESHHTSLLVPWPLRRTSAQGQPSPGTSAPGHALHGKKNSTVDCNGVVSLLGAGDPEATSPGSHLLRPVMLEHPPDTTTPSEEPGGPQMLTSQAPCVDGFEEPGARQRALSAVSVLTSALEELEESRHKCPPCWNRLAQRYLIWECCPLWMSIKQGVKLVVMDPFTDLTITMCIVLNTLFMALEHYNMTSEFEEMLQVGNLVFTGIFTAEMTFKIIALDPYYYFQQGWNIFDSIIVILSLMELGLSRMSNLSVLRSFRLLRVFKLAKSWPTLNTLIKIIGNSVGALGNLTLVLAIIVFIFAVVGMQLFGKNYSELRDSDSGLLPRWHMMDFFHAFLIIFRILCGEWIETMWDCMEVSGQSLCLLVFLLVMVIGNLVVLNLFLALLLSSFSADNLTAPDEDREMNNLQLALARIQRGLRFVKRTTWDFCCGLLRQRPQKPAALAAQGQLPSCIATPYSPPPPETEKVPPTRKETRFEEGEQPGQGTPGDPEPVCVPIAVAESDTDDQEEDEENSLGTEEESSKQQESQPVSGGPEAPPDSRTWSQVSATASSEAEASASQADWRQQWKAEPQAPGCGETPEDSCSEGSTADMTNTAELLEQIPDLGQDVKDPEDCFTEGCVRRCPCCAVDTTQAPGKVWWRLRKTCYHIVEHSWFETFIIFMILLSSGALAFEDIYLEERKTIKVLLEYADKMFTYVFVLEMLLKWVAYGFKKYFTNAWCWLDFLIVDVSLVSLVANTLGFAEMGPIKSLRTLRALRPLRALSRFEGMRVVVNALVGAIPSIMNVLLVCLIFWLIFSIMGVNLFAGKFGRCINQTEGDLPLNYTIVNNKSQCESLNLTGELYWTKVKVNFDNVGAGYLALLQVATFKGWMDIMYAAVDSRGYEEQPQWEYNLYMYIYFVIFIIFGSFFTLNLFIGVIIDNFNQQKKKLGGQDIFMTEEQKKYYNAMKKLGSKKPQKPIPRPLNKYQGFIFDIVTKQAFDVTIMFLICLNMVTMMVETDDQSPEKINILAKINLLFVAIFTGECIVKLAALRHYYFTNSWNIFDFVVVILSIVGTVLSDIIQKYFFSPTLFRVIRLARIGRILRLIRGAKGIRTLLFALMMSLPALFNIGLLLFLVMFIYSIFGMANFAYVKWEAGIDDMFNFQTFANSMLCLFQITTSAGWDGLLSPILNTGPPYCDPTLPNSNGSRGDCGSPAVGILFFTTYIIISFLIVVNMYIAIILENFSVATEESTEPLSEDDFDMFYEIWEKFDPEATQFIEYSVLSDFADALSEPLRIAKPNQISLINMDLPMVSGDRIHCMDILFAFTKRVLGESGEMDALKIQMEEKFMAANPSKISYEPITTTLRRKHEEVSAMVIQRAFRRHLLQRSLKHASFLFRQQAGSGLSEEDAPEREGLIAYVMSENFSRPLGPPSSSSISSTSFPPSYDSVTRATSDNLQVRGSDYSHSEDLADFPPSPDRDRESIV

`CSc1ccc([C@H]2N=C(OCc3ccc(NS(C)(=O)=O)cc3)N(C)Cc3ccccc32)cc1`: the IC50 (commonly the midpoint of a concentration-inhibition curve) was over 30 µM.
